Experimental data from ChEMBL document CHEMBL5674876, “Epigenetic Activation of Pro-angiogenic Signaling Pathways in Human Endothelial Progenitors Increases Vasculogenesis” (Stem Cell Reports, 2017).
Calls of active or inactive are those of the source. The calls are words filed in the database; no cut-off is given here.

Key:
HUVEC [1] = assay: Effect on human umbilical cord derived endothelial colony forming cells assessed as increase in H3K4me3 level in presence of panobinostat measured after removal of drug by qRT-PCR analysis; type: functional, cell-based
[2] = target: Histone-lysine N-methyltransferase EZH2 (Homo sapiens) (UniProt Q15910); assay: Inhibition of EZH2 in human umbilical cord derived endothelial colony forming cells assessed as decrease in H3K27me2 level at 0.01 to 5 uM by Western blotting analysis; type: cell-based; conditions: Umbilical cord derived endothelial colony forming cell, dose 0.01-5 µM, time 24-72 hrs, TDE = time-dependent effect
Summary of the method: (§1)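 Human cord-blood ECFC clones, at least three independent, passages 3–6, grown in EGM-2 with 10% FBS. Histone methylation marks were assessed by western blot, with total histone H3 and H4 as loading controls.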

[3] = target: Histone-lysine N-methyltransferase EZH2 (Homo sapiens) (UniProt Q15910); assay: Inhibition of EZH2 in human umbilical cord derived endothelial colony forming cells assessed as decrease in H3K27me2 level for 24 to 72 hrs by Western blotting analysis; type: cell-based; conditions: Umbilical cord derived endothelial colony forming cell, dose 0.01-5 µM, time 24-72 hrs; summary of the method: as §1
[4] = target: Histone-lysine N-methyltransferase EZH2 (Homo sapiens) (UniProt Q15910); assay: Inhibition of EZH2 in human umbilical cord derived endothelial colony forming cells assessed as decrease in H3K27me1 level at 0.01 to 5 uM measured after 24 to 72 hrs by Western blotting analysis; type: cell-based; conditions: Umbilical cord derived endothelial colony forming cell, dose 0.01-5 µM, time 24-72 hrs; summary of the method: as §1
[5] = target: Histone-lysine N-methyltransferase EZH2 (Homo sapiens) (UniProt Q15910); assay: Inhibition of EZH2 in human umbilical cord derived endothelial colony forming cells assessed as decrease in H3K4me3 level at 0.01 to 5 uM measured after 24 to 72 hrs by Western blotting analysis; type: cell-based; conditions: Umbilical cord derived endothelial colony forming cell, dose 0.01-5 µM, time 24-72 hrs; summary of the method: as §1
[6] = target: Histone-lysine N-methyltransferase EZH2 (Homo sapiens) (UniProt Q15910); assay: Inhibition of EZH2 in human umbilical cord derived endothelial colony forming cells assessed as decrease in H3K9me3 level at 0.01 to 5 uM measured after 24 to 72 hrs by Western blotting analysis; type: cell-based; conditions: Umbilical cord derived endothelial colony forming cell, dose 0.01-5 µM, time 24-72 hrs; summary of the method: as §1
[7] = target: Histone-lysine N-methyltransferase EZH2 (Homo sapiens) (UniProt Q15910); assay: Inhibition of EZH2 in human umbilical cord derived endothelial colony forming cells assessed as decrease in H4K20me3 level at 0.01 to 5 uM measured after 24 to 72 hrs by Western blotting analysis; type: cell-based; conditions: Umbilical cord derived endothelial colony forming cell, dose 0.01-5 µM, time 24-72 hrs; summary of the method: as §1
[8] = target: Histone acetyltransferase p300 (Homo sapiens) (UniProt Q09472); assay: Inhibition of acetyl transferase P300 in human umbilical cord derived endothelial colony forming cells assessed as decrease in protein level by Western blotting analysis; type: cell-based; conditions: Umbilical cord derived endothelial colony forming cell
Summary of the method: (§2)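 Cord-blood ECFCs were treated with an EZH2 inhibitor at 5 μM for 72 hr, then an HDAC inhibitor at 10 nM for 2 hr, or with vehicle. Levels of the epigenetic enzymes were read by western blot, with tubulin as loading control.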

[9] = target: Histone deacetylase 1 (Homo sapiens) (UniProt Q13547); assay: Inhibition of deacetylase HDAC1 in human umbilical cord derived endothelial colony forming cells assessed as decrease in protein level by Western blotting analysis; type: cell-based; conditions: Umbilical cord derived endothelial colony forming cell; summary of the method: as §2
[10] = test system: Umbilical cord derived endothelial colony forming cell; assay: Inhibition of H3K27 demethylase UTX in human umbilical cord derived endothelial colony forming cells assessed as decrease in protein level by Western blotting analysis; type: cell-based; summary of the method: as §2
[11] = test system: Umbilical cord derived endothelial colony forming cell; assay: Inhibition of H3K9 methyltransferase G9a in human umbilical cord derived endothelial colony forming cells assessed as decrease in protein level by Western blotting analysis; type: cell-based; summary of the method: as §2
[12] = target: DNA (cytosine-5)-methyltransferase 1 (Homo sapiens) (UniProt P26358); assay: Inhibition of DNMT1 in human umbilical cord derived endothelial colony forming cells assessed as decrease in protein level by Western blotting analysis; type: cell-based; conditions: Umbilical cord derived endothelial colony forming cell
HUVEC [13] = assay: Effect on pro-angiogenic property in human umbilical cord derived endothelial colony forming cells assessed as cell migration treated for 72 hrs measured by crystal violet staining analysis based gap closure assay; type: functional; conditions: dose 0.1-5 µM
HUVEC [14] = assay: Effect on pro-angiogenic property in human umbilical cord derived endothelial colony forming cells assessed as formation of capillary network on matrigel; type: functional, cell-based; conditions: dose 0.01-5 µM
Summary of the method: (§3)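 Drug- or vehicle-pretreated ECFCs seeded at 5,000 cells/well on phenol-red-free growth-factor-reduced Matrigel in duplicate; after 24 hr stained with 5 μg/mL calcein 5 min at 37°C, imaged at 2.5×. Total tube length expressed as percentage of vehicle control ±SEM, three independent experiments.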

HUVEC [15] = assay: Effect on pro-angiogenic property in human umbilical cord derived endothelial colony forming cells assessed as increase in cell migration treated at 5 uM for 72 hrs in presence of panobinostat measured by crystal violet staining analysis based gap closure assay; type: functional
HUVEC [16] = assay: Effect on pro-angiogenic property in human umbilical cord derived endothelial colony forming cells assessed as formation of capillary network on matrigel at 5 uM for 72 hrs in presence of panobinostat; type: functional, cell-based; summary of the method: as §3
HUVEC [17] = assay: Resistance to induction of cell apoptosis in human umbilical cord derived endothelial colony forming cells in presence of panobinostat by annexin V staining analysis; type: functional, cell-based
Summary of the method: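 ECFCs were pretreated with the epigenetic drugs or vehicle and kept in serum-containing EGM-2. Apoptosis was scored by flow cytometry after annexin V and 7-AAD staining. Values are expressed as percentage of vehicle-treated control, mean ±SEM, three independent experiments each in duplicate.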

HUVEC [18] = assay: Resistance to serum induced starvation of cell apoptosis in human umbilical cord derived endothelial colony forming cells grown in EBM2 medium measured in presence of panobinostat by annexin V staining analysis; type: functional, cell-based
Summary of the method: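 Drug- or vehicle-pretreated ECFCs were serum-starved overnight (16 hr) in EBM-2 lacking supplements. Cells were then suspended in annexin V binding buffer, stained with annexin V and 7-AAD, and analysed by flow cytometry. Values are percentage of vehicle control ±SEM, n = 3 experiments in duplicate.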

[19] = test system: Umbilical cord derived endothelial colony forming cell; assay: Activation of WNT pro-angiogenic pathway in human umbilical cord derived endothelial colony forming cells by measuring DKK3 level at 5 uM for 72 hrs in presence of panobinostat for 2 hrs by qRT-PCR analysis; type: cell-based; conditions: filed as activator
[20] = test system: Umbilical cord derived endothelial colony forming cell; assay: Activation of WNT pro-angiogenic pathway in human umbilical cord derived endothelial colony forming cells by measuring WNT5A level in presence of panobinostat by qRT-PCR analysis; type: cell-based; conditions: filed as activator
[21] = test system: Umbilical cord derived endothelial colony forming cell; assay: Activation of WNT pro-angiogenic pathway in human umbilical cord derived endothelial colony forming cells by measuring WNT9A level in presence of panobinostat by qRT-PCR analysis; type: cell-based; conditions: filed as activator
[22] = test system: Umbilical cord derived endothelial colony forming cell; assay: Activation of WNT pro-angiogenic pathway in human umbilical cord derived endothelial colony forming cells by measuring WNT4 level in presence of panobinostat by qRT-PCR analysis; type: cell-based; conditions: filed as activator
[23] = test system: Umbilical cord derived endothelial colony forming cell; assay: Activation of WNT pro-angiogenic pathway in human umbilical cord derived endothelial colony forming cells by measuring WNT11 level in presence of panobinostat by qRT-PCR analysis; type: cell-based; conditions: filed as activator
[24] = test system: Umbilical cord derived endothelial colony forming cell; assay: Activation of WNT pro-angiogenic pathway in human umbilical cord derived endothelial colony forming cells by measuring FZD2 level in presence of panobinostat by qRT-PCR analysis; type: cell-based; conditions: filed as activator
[25] = test system: Umbilical cord derived endothelial colony forming cell; assay: Activation of WNT pro-angiogenic pathway in human umbilical cord derived endothelial colony forming cells by measuring FZD1 level in presence of panobinostat by qRT-PCR analysis; type: cell-based; conditions: filed as activator
[26] = test system: Umbilical cord derived endothelial colony forming cell; assay: Activation of WNT pro-angiogenic pathway in human umbilical cord derived endothelial colony forming cells by measuring FZD5 level in presence of panobinostat by qRT-PCR analysis; type: cell-based; conditions: filed as activator
[27] = test system: Umbilical cord derived endothelial colony forming cell; assay: Activation of WNT pro-angiogenic pathway in human umbilical cord derived endothelial colony forming cells by measuring FZD7 level in presence of panobinostat by qRT-PCR analysis; type: cell-based; conditions: filed as activator

Chain of Histone-lysine N-methyltransferase EZH2 (Homo sapiens) (Q15910 whole entry, looked up): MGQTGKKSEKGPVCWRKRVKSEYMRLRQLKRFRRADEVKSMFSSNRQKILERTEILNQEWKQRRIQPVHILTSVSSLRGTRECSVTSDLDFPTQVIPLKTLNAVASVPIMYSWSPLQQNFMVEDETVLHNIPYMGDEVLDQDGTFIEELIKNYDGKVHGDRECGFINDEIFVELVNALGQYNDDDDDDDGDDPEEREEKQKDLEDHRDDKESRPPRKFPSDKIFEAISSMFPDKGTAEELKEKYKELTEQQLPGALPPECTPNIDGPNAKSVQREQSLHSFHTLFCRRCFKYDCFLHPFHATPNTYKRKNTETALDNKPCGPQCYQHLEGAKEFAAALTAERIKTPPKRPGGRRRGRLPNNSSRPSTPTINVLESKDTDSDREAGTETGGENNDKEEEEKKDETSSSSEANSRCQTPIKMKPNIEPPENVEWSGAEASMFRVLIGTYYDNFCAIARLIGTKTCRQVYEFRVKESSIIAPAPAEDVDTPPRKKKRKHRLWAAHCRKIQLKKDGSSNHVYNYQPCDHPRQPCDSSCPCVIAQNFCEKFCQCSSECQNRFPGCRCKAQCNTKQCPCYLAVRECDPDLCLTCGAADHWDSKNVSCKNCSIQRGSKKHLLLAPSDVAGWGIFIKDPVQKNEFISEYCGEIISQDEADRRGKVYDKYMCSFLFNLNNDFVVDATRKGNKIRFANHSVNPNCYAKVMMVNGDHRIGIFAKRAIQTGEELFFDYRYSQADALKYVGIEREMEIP
Chain of Histone deacetylase 1 (Homo sapiens) (Q13547 whole entry): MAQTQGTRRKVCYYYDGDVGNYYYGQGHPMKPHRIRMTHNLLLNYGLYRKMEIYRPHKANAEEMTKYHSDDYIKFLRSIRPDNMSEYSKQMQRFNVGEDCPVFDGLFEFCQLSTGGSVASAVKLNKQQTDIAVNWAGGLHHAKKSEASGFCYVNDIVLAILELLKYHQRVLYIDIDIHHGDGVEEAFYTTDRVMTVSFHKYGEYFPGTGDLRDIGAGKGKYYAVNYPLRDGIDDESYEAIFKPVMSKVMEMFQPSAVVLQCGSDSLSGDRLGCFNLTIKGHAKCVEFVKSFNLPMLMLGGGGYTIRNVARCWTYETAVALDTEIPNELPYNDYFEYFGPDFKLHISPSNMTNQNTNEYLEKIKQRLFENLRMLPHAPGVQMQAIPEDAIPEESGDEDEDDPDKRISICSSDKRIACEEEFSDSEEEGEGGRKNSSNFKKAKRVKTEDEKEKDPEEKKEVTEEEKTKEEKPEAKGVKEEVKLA
Chain of DNA (cytosine-5)-methyltransferase 1 (Homo sapiens) (P26358 whole entry): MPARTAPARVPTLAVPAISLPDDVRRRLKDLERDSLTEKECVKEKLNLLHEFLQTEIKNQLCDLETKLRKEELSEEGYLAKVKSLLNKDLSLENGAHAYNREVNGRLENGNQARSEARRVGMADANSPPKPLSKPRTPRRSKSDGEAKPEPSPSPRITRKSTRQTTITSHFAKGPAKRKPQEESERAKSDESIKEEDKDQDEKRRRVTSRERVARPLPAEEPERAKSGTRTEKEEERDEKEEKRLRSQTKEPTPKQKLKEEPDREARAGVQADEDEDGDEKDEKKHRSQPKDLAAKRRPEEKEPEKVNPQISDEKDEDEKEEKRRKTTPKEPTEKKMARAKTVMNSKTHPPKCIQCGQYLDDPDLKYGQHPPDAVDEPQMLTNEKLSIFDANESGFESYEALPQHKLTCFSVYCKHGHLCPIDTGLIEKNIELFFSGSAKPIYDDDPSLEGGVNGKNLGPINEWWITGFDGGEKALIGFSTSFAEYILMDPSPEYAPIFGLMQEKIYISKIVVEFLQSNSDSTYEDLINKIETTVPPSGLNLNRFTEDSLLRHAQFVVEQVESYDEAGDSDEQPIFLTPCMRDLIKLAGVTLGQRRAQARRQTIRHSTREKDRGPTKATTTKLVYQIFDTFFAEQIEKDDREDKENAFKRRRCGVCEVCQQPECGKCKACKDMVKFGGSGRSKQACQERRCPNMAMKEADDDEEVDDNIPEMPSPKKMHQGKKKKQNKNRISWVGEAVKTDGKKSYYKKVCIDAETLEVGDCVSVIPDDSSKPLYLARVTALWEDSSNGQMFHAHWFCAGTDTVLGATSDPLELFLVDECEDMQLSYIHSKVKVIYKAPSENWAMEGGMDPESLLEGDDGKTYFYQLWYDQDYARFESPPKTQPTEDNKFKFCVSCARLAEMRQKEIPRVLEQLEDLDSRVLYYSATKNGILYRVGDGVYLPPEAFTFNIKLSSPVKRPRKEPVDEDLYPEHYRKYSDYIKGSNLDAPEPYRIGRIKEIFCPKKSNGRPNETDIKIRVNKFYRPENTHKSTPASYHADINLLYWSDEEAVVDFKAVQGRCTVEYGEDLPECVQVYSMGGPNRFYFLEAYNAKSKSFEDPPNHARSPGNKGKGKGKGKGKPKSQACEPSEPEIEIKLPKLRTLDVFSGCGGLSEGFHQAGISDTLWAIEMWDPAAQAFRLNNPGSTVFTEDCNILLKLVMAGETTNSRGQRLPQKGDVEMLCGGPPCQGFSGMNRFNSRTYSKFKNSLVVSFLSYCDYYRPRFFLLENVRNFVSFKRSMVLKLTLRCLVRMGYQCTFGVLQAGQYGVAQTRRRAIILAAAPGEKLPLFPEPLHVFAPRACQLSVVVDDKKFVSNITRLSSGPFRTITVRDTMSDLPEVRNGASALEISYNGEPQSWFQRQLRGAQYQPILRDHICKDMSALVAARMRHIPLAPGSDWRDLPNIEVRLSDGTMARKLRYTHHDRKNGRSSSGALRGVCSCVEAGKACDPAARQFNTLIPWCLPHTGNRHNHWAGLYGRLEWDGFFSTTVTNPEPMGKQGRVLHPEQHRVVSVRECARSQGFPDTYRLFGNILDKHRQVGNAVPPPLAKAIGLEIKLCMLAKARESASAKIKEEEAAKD

With `CCCc1cc(C)[nH]c(=O)c1CNC(=O)c1cc(-c2ccnc(N3CCN(C)CC3)c2)cc2c1cnn2C(C)C` the Activity (HUVEC [1]) was “Active”, the inhibition [2] was “Tde” and the inhibition [3] was “Dose-Dependent Effect”. For the same compound, the inhibition [4] was “inactive”, the inhibition [5] was “inactive” and the inhibition [6] was “inactive”. The inhibition [7] was “inactive”, the inhibition [8] was “inactive” and the inhibition [9] was “inactive”. For the same compound, the inhibition [10] was “inactive”, the inhibition [11] was “inactive” and the inhibition [12] was “inactive”. The Activity (HUVEC [13]) was “Dose-Dependent Effect”, the Activity (HUVEC [14]) was “Dose-Dependent Effect” and the Activity (HUVEC [15]) was “Active”. For the same compound, the Activity (HUVEC [16]) was “Active”, the Activity (HUVEC [17]) was “Active” and the Activity (HUVEC [18]) was “Active”. The Activity [19] was “Active”, the Activity [20] was “Active” and the Activity [21] was “Active”. The Activity [22] was “Active”, the Activity [23] was “Active” and the Activity [24] was “Active”. For the same compound, the Activity [25] was “Active”, the Activity [26] was “Active” and the Activity [27] was “Active”.
